Measurements: publication PMC7114156 (Antiviral Research, 2009)
Several values for one entry are separate records, joined by “and”; a condition that tells them apart may be missing. Identical values can stand only once.

How the values were obtained:
[1] = test system: HPV; assay: Viral DNA levels in the three HPV-infected cell lines; type: cell-based; details: read-out: K values, viral DNA levels
[2] = test system: IM9 cells; assay: Growth of IM9 cell line; type: cell-based, human
[3] = test system: cell lines immortalized by non-viral transformation events; assay: Growth of cell lines immortalized by non-viral transformation events; type: cell-based; details: Homo sapiens, read-out: Median effect concentrations, range
How it was run: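 Cells were plated in 96-well plates in medium holding serial dilutions of test compound, 1 nM to 10 μM, with DMSO ≤1% (v/v) final. Growth was read by MTS after 72 h at 37 °C: 2 h with reagent plus phenazine methosulfate, then A490. K and Imax came from a fit to a modified Hill equation. Vero cells are African Green monkey.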

[4] = test system: HPV-16; assay: HPV DNA by qPCR in W12-20850 cells; type: cell-based
[5] = test system: W12-20850 cells; assay: Growth of W12-20850 cells, MTS; type: cell-based, human
How it was run: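 For the time course, test compound was added at time zero to cells growing in 96-well plates. Growth was followed as rate of MTS reduction over 3 days from day zero, with untreated controls alongside.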

[6] = test system: Caski; assay: Growth of Caski; type: cell-based, human; details: 72 h
How it was run: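 Cell lines carrying integrated viral genomes were plated in 96-well plates in medium with test compound. Growth was read by ATP luminescence (CellTiter-Glo) for HEK293 and WI38 VA13, and by MTS reduction (A490 after 2 h at 37 °C) for Namalwa, W12 20861, SiHa, Caski and HeLa. K and Imax came from a fit to a modified Hill equation.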

[7] = test system: HIV-1; assay: HIV-1 infection in PBMCs; type: cell-based

In the case of `O=C(N[C@@H]1CCCc2c1[nH]c1ccc(Cl)cc21)c1ccccn1` [GSK983, N-[(1R)-6-Chloro-2,3,4,9-tetrahydro-1H-carbazol-1-yl]-2-pyridinecarboxamide], the EC50 [1] is reported as 2 to 5 nM, the EC50 ([2]; Homo sapiens, IM-9, 72 h, read-out: K, cell line growth) is reported as 16 ± 2 nM and the Selectivity index ([2]; IM9 (EBV) vs activated B cell) is reported as >620 ± 80. The “Outcome of growth inhibition over time” value ([2]; IM9, 3 days, higher concentrations) was “cell death”, the EC50 [3] was 10 to 50 nM and the Selectivity index ([4]; HPV DNA qPCR in W12-20850 vs HKC) was 12,000 ± 4,000. The “Imax, HPV DNA, qPCR” value ([4]; W12-20850, HPV type 16) was 85 ± 2%, the EC50 ([4]; W12-20850, read-out: K, HPV DNA, qPCR) was 3.3 ± 0.5 nM and the “HPV copy number, expressed as HPV genomes per actin gene” value ([4]; W12 cells, at 100 nM GSK983, reduced from 460) was 150 HPV genomes per actin gene. For the same compound, the EC50 ([5]; Homo sapiens, W12-20850, 96 h, read-out: K, Growth, MTS) was 11 ± 2 nM, the “Outcome of growth inhibition over time” value ([5]; W12, 3 days, rate of MTS reduction) was “cytostasis” and the “Imax, Growth, MTS” value ([5]; W12-20850, 4 days) was 60% and 60 ± 7%. For the same compound, the “Imax, Growth, MTS” value ([6]; Caski, HPV16 integrated) was 33 ± 1.5%, the EC50 ([6]; Homo sapiens, Ca-Ski, read-out: K, Growth, MTS) was 32 ± 6 nM and the “Susceptibility of HIV” value ([7]; at concentrations below 1 μM) was “not susceptible”. For the same compound, the “Inhibition of HIV-1 infection in PBMCs” value ([7]; concentration range 1 nM to 100 μM) was 50% inhibition in the micromolar range.
